This note sets out measurements from ChEMBL document CHEMBL4837264, “Rational Design, Optimization, and Biological Evaluation of Novel MEK4 Inhibitors against Pancreatic Adenocarcinoma” (ACS Med Chem Lett, 2021).

Calls of active or inactive are those of the source.

For data set [1], the target named is T1, Dual specificity mitogen-activated protein kinase kinase 3 (Homo sapiens) (UniProt P46734).
T1 sequence (whole entry): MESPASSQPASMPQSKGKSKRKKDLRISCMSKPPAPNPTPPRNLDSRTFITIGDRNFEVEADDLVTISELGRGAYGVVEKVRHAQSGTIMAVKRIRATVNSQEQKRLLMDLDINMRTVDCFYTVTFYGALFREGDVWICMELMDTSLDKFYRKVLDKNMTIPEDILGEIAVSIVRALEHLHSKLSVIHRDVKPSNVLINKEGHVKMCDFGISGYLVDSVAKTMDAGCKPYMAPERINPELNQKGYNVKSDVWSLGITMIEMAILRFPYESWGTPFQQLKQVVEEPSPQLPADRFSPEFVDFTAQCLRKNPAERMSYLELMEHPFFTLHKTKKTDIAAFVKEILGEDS
Nature of the data set: Inhibition of human wild type full length MEK3 (M1 to S318) expressed in mammalian expression system at 1 uM measured by Kinomescan assay.

Data set [2] concerns the target T2, Dual specificity mitogen-activated protein kinase kinase 7 (Homo sapiens) (UniProt O14733).
T2 sequence (whole entry): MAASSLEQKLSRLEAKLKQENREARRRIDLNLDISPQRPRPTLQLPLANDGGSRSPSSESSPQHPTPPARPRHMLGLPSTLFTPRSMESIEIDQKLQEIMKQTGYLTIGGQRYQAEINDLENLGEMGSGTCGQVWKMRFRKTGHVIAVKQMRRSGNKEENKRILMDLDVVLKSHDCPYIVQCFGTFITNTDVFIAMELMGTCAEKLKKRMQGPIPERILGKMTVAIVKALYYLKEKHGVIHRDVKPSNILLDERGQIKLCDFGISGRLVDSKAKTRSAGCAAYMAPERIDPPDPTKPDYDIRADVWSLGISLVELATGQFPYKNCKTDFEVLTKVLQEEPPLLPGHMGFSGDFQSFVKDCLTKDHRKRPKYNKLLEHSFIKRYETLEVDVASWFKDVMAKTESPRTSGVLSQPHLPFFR
Kind of data set: Inhibition of human wild type full length MEK7 (M1 to R417 residues) expressed in mammalian expression system at 1 uM measured by Kinomescan assay.

The target of data set [3] is T3, Dual specificity mitogen-activated protein kinase kinase 6 (Homo sapiens) (UniProt P52564).
T3 sequence (whole entry): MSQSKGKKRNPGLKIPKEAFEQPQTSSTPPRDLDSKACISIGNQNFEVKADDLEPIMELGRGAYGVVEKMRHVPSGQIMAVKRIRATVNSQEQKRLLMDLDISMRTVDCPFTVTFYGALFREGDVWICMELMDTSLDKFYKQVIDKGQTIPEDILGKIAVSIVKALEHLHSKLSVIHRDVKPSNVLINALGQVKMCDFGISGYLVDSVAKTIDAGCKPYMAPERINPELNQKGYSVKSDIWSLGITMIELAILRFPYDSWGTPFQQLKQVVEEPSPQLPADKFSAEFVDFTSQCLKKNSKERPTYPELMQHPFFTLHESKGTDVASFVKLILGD
Nature of the data set: Inhibition of human wild type partial length MEK6 (K36 to D344 residues) expressed in bacterial expression system at 10 uM measured by Kinomescan assay. The procedure, abridged: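 Kinome-wide binding scan on the scanEDGE DiscoverX platform, covering 97 kinases, each tested at a single compound concentration of 10 μM.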

The nature of data set [4]: Metabolic stability in human liver microsomes assessed as half life by microsome assay. In kind it is ADME. (Liver microsomes are vesicles of endoplasmic reticulum, rich in cytochrome P450 enzymes.)
A further data set concerns the target Cytochrome P450 3A5 (Homo sapiens, UniProt P20815). Kind of data set: Inhibition of CYP3A5 (unknown origin). It is filed as ADME.
A further data set addresses Cytochrome P450 2D6 (Homo sapiens, UniProt P10635). Kind of data set: Inhibition of CYP2D6 (unknown origin). It is filed as ADME.
For a further data set, the target named is Cytochrome P450 2C9 (Homo sapiens, UniProt P11712). Nature of the data set: Inhibition of CYP2C9 (unknown origin). It is filed as ADME.
Sequence of Cytochrome P450 2C9 (P11712 whole entry): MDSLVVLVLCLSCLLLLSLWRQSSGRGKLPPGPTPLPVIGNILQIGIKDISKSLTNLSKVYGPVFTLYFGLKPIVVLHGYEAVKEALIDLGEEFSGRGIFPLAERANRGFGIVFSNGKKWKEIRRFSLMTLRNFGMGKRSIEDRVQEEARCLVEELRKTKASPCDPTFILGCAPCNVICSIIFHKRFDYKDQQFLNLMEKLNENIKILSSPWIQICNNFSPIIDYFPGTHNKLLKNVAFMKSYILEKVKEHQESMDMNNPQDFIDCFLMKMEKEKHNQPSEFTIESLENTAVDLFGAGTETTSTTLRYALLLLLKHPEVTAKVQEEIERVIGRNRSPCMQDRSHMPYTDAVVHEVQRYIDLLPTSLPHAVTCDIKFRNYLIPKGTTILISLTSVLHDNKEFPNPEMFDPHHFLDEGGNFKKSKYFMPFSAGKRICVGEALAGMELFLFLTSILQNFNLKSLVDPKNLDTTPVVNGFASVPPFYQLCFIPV
The target in another data set is Cytochrome P450 1A2 (Homo sapiens, UniProt P05177). Kind of data set: Inhibition of CYP1A2 (unknown origin). It is filed as ADME.
Sequence of Cytochrome P450 1A2 (P05177 whole entry): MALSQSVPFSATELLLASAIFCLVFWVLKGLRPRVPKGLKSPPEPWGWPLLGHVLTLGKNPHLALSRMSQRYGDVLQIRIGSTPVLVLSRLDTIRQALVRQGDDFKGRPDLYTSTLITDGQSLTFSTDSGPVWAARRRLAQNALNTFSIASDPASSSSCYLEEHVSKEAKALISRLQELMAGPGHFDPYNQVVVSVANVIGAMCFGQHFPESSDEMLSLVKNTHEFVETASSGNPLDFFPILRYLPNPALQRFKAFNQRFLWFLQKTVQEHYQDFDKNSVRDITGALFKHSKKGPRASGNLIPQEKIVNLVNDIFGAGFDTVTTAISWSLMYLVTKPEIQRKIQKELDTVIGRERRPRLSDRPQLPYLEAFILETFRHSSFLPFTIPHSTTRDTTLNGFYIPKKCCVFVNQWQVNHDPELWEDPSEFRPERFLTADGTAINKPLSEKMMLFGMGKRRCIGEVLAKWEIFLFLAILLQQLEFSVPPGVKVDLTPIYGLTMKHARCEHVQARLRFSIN
A further data set deals with Cytochrome P450 2C19 (Homo sapiens, UniProt P33261). Kind of data set: Inhibition of CYP2C19 (unknown origin). In kind it is ADME.
Sequence of Cytochrome P450 2C19 (P33261 whole entry): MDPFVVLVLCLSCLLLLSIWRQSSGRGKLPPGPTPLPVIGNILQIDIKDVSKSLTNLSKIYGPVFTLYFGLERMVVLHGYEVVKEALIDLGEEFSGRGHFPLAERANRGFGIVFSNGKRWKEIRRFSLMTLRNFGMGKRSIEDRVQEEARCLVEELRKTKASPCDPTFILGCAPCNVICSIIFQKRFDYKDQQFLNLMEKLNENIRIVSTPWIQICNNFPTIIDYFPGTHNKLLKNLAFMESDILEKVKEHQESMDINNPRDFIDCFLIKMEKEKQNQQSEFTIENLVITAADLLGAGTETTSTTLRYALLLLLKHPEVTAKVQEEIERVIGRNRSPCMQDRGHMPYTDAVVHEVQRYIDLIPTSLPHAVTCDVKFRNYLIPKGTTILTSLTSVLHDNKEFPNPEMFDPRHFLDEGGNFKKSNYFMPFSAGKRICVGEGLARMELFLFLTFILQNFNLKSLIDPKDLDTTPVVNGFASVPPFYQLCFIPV
For data set [5], the system named is HPAF-II. Kind of data set: Antiproliferative activity against human HPAF-II cells assessed as inhibition of cell proliferation measured after 72 hrs. It is filed as functional, cell-based. Summed up: (§1)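 Cells (~30,000; HEK293T, or pancreatic CD18 and MiaPaCa2) exposed to DMSO or a range of inhibitor doses for 72 h, then trypsinized and counted. Counts normalized to the DMSO control. Mean ± SD; three biological replicates; one-way ANOVA.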

Data set [6] has as its system MIA PaCa-2. Kind of data set: Antiproliferative activity against human MIA PaCa-2 cells assessed as inhibition of cell proliferation measured after 72 hrs. It is filed as functional, cell-based. The procedure, abridged: as §1
Data set [7] deals with T2, Dual specificity mitogen-activated protein kinase kinase 7 (Homo sapiens). Kind of data set: Inhibition of human MEK7 in human HEK293T cells assessed as decrease of MEK7 expression in presence of anisomycin at 100 uM measured after 5 hrs by Western blot assay. It is filed as cell-based. The procedure, abridged: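 HEK293T cells pretreated with anisomycin (3 μg/mL) for 45 min, then exposed to inhibitor (100 μM) for 5 h. MEK7 levels were read by Western blot with HSP90 as loading control. Blots are representative of at least three biological replicates.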
Background: A western blot detects proteins with antibodies after separation by electrophoresis.

Data set [8] concerns the target T1, Dual specificity mitogen-activated protein kinase kinase 3 (Homo sapiens). Kind of data set: Inhibition of human MEK3 in human HEK293T cells assessed as inhibition of anisomycin-induced p38 MAPK phosphorylation at 100 uM measured after 5 hrs by Western blot assay. In kind it is cell-based. The procedure, abridged:
(§2)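 HEK293T cells pretreated with anisomycin (3 μg/mL) for 45 min, then given inhibitor (100 μM) for 5 h. Phospho- and total p42/44 MAPK and p38 MAPK, plus MEK7, detected by Western blot with HSP90 as loading control. Blots representative of at least three biological replicates.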

The target of data set [9] is Dual specificity mitogen-activated protein kinase kinase 1 (Homo sapiens) (UniProt Q02750). Kind of data set: Inhibition of human MEK1 in human HEK293T cells assessed as reversal of anisomycin-induced decrease of p42/44 MAPK phosphorylation at 100 uM measured after 5 hrs by Western blot assay. In kind it is cell-based. The procedure, abridged:
as §2

Data set [10] concerns the target Dual specificity mitogen-activated protein kinase kinase 2 (Homo sapiens) (UniProt P36507). Nature of the data set: Inhibition of human MEK2 in human HEK293T cells assessed as reversal of anisomycin-induced decrease of p42/44 MAPK phosphorylation at 100 uM measured after 5 hrs by Western blot assay. It is filed as cell-based. Summed up:
as §2

Data set [11] shares this target. Kind of data set: Inhibition of human MEK2 in human HPAF-II cells assessed as decrease of p42/44 MAPK phosphorylation in presence of U0126 at 10 uM measured after 5 hrs by Westren blot assay. It is filed as cell-based.
Data set [12] has as its system HPAF-II. Nature of the data set: Antiproliferative activity against human HPAF-II cells assessed as inhibition of cell proliferation in presence of […] at 10 uM measured after 72 hrs. In kind it is functional, cell-based. Summed up: (§3)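 CD18 or MiaPaCa2 cells (~30,000) treated for 72 h with DMSO, U0126 (1 or 5 μM), MEK4 inhibitor (10 μM), or the combination. Cells trypsinized and counted, with counts normalized to DMSO; two-way ANOVA. Interaction expressed as CDI = AB/(A × B) from the normalized ratios, mean ± SEM of three biological replicates.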

The subject of data set [13] is MIA PaCa-2. Kind of data set: Antiproliferative activity against human MIA PaCa-2 cells assessed as inhibition of cell proliferation in presence of […] at 10 uM measured after 72 hrs. It is filed as functional, cell-based. The procedure, abridged: as §3

Sequence of Dual specificity mitogen-activated protein kinase kinase 2 (Homo sapiens) (P36507 whole entry): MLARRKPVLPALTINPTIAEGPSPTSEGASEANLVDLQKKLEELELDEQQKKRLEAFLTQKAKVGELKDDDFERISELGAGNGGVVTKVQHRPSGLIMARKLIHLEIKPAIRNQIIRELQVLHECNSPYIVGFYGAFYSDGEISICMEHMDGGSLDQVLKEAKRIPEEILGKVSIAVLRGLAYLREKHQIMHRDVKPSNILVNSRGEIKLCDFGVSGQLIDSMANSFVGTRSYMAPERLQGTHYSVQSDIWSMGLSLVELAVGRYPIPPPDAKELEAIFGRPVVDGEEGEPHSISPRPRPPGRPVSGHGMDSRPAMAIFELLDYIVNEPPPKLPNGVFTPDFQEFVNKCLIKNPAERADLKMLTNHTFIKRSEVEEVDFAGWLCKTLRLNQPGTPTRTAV
Sequence of Cytochrome P450 2D6 (P10635 whole entry): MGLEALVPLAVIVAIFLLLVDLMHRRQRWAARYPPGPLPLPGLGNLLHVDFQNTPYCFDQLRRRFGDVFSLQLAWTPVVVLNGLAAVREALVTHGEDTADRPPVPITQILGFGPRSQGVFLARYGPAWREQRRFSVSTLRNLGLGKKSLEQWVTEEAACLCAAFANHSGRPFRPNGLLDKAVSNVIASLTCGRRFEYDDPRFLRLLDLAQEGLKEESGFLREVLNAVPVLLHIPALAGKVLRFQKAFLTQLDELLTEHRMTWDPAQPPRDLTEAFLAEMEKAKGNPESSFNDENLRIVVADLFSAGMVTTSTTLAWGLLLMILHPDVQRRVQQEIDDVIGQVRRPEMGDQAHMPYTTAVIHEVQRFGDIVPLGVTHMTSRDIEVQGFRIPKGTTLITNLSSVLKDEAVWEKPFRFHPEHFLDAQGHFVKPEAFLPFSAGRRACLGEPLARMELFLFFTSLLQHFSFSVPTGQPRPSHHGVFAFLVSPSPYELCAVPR
Sequence of Dual specificity mitogen-activated protein kinase kinase 1 (Homo sapiens) (Q02750 whole entry): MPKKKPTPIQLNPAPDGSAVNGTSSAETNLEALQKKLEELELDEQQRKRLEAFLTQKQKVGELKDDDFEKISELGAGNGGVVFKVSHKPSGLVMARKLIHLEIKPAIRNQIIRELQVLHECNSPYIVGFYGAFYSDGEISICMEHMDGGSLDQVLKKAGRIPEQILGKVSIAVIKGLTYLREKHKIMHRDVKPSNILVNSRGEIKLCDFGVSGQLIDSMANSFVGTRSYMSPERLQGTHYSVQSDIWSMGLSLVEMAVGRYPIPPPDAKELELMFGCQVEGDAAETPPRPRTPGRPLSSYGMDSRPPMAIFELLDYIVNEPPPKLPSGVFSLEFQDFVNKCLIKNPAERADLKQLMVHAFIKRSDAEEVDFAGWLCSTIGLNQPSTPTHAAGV
Sequence of Cytochrome P450 3A5 (P20815 whole entry): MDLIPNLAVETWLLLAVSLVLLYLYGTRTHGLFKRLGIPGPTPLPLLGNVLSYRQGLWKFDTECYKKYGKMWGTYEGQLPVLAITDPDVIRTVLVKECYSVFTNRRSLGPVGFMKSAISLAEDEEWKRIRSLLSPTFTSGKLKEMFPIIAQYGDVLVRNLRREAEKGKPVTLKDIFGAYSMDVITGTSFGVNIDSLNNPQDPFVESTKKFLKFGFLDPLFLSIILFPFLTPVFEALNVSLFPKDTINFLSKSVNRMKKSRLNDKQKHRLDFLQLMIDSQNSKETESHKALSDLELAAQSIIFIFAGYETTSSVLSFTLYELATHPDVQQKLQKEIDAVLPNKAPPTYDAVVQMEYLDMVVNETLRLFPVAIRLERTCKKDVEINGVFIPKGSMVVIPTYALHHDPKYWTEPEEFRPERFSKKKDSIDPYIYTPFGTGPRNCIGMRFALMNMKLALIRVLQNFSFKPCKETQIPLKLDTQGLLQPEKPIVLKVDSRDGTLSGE

A word on the inhibition: it is the relative decrease from the control value, in per cent. In general, half-life refers to the time needed for the level to fall by half in the phase considered. As for `NC(=O)c1ccc(NS(=O)(=O)c2cccc(-c3n[nH]c4cc(F)ccc34)c2)cc1`, the values for the inhibition in data set [1], in data set [2] and in [3] were 86%, 74% and 97%, respectively. The half-life in data set [4] is more than 3.08 h. Besides, the “inhibition (INH)” value against Cytochrome P450 3A5 is on record as “Not Active”; at Cytochrome P450 2D6 it was “Active”; against Cytochrome P450 2C9, “Active”; against Cytochrome P450 1A2 it was “Active”; against Cytochrome P450 2C19 it was “Active”. Also, the outcome in the data set with HPAF-II [5], with MIA PaCa-2 [6], in the data set with HPAF-II [12] and in the data set on MIA PaCa-2 [13] was Active. In addition, the inhibition result in [7] and in data set [8] was “inactive” throughout. Besides, the inhibition result in data set [9], in data set [10] and in data set [11] was “Active” throughout.

Regarding `NS(=O)(=O)c1ccc(-c2n[nH]c3cc(F)ccc23)cc1`, the values for the inhibition in data set [1], in data set [2] and in [3] were 40%, 58% and 50%, respectively. Further, the half-life in data set [4] is 1.9 h. Moreover, the “inhibition (INH)” value against Cytochrome P450 3A5 was “Not Active”; at Cytochrome P450 2D6, “Not Active”; against Cytochrome P450 2C9, “Not Active”; against Cytochrome P450 1A2, “Active”; on Cytochrome P450 2C19, “Active”. Moreover, the result in the data set with HPAF-II [5], in the data set with MIA PaCa-2 [6], with HPAF-II [12] and in the data set on MIA PaCa-2 [13] was Active. Besides, the inhibition entry in data set [7] and in [8] was “inactive” each time. Also, the inhibition result in [9], in data set [10] and in data set [11] was “Active” each time.
